Measurements from ChEMBL document CHEMBL3627671, “Novel derivatives of nitro-substituted salicylic acids: Synthesis, antimicrobial activity and cytotoxicity” (Bioorg Med Chem, 2015).

Tests used:
[1] = system: Trichophyton mentagrophytes; experiment: Antifungal activity against Trichophyton mentagrophytes 445 after 48 hrs by microdilution broth method; assay type: functional; conditions: Trichophyton mentagrophytes, 445, 48 h
[2] = system: Staphylococcus epidermidis; experiment: Antibacterial activity against Staphylococcus epidermidis H 6966/08 after 48 hrs by microdilution broth method; assay type: functional; conditions: H 6966/08, 48 h
Procedure, shortened: (§1)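 Mueller-Hinton broth microdilution (modified M07-A07), pH 7.4 (±0.2). Compounds dissolved in DMSO, tested at final 500 to 0.49 µmol/L. Inoculum in sterile water matched to 0.5 McFarland. Incubated in the dark, humid atmosphere, 35 °C, read at 24 and 48 h visually and at 540 nm. MIC taken as ≥95% growth reduction (IC95) versus control.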

[3] = system: Trichophyton mentagrophytes; experiment: Antifungal activity against Trichophyton mentagrophytes 445 after 24 hrs by microdilution broth method; assay type: functional; conditions: Trichophyton mentagrophytes, 445, 24 h
Candida albicans [4] = experiment: Antifungal activity against Candida albicans ATCC 44859 after 24 hrs by microdilution broth method; assay type: functional; conditions: ATCC 44859, 24 h
Procedure, shortened: (§2)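 CLSI M27-A3 broth microdilution in RPMI 1640 with glutamine, buffered to pH 7.0 with MOPS; DMSO diluent. Yeast inoculum 5 × 10^3 ± 0.2 CFU/mL. Moulds grown on Sabouraud agar 3–10 days before spore harvest, final inoculum 0.5-5 × 10^4 CFU/mL, checked in a Bürker chamber. Incubated dark, humid, 35 °C, read at 24 and 48 h visually and at 540 nm. MIC taken as ≥80% (yeasts) or ≥50% (filamentous) growth reduction versus control.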

[5] = Selectivity index, ratio of CI50 for human HepG2 cells to MIC100 for Mycobacterium tuberculosis H37Rv 331/88
Pseudomonas aeruginosa [6] = experiment: Antibacterial activity against Pseudomonas aeruginosa CCM 1961 after 48 hrs by microdilution broth method; assay type: functional; conditions: CCM 1961, 48 h; procedure, shortened: as §1
Mycobacterium kansasii [7] = experiment: Antimycobacterial activity against Mycobacterium kansasii 6509/96 after 21 days; assay type: functional; conditions: 6509/96, 504 h
Procedure, shortened: (§3)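 Šula's semisynthetic medium micromethod at 37 °C, read after 7, 14 and 21 days. The 1.0 McFarland suspension was diluted 10^-4. MIC determined. 6509/96 is a clinical isolate.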

Escherichia coli [8] = experiment: Antibacterial activity against Escherichia coli CCM4517 after 48 hrs by microdilution broth method; assay type: functional; conditions: CCM4517, 48 h; procedure, shortened: as §1
Candida tropicalis [9] = experiment: Antifungal activity against Candida tropicalis 156 after 48 hrs by microdilution broth method; assay type: functional; conditions: Candida tropicalis, 156, 48 h; procedure, shortened: as §2
Staphylococcus aureus [10] = experiment: Antibacterial activity against Staphylococcus aureus CCM 4516/08 after 48 hrs by microdilution broth method; assay type: functional; conditions: CCM 4516/08, 48 h
[11] = system: Mycobacterium tuberculosis; experiment: Antimycobacterial activity against Mycobacterium tuberculosis H37Rv 331/88 after 21 days; assay type: functional; conditions: H37Rv 331/88, 504 h
Enterococcus sp. [12] = experiment: Antibacterial activity against Enterococcus sp. J 14365/08 after 24 hrs by microdilution broth method; assay type: functional; conditions: J 14365/08, 24 h; procedure, shortened: as §1
Escherichia coli [13] = experiment: Antibacterial activity against Escherichia coli CCM4517 after 24 hrs by microdilution broth method; assay type: functional; conditions: CCM4517, 24 h; procedure, shortened: as §1
Mycobacterium kansasii [14] = experiment: Antimycobacterial activity against Mycobacterium kansasii 235/80 after 7 days; assay type: functional; conditions: 235/80, 168 h; procedure, shortened: as §3
Enterococcus sp. [15] = experiment: Antibacterial activity against Enterococcus sp. J 14365/08 after 48 hrs by microdilution broth method; assay type: functional; conditions: J 14365/08, 48 h; procedure, shortened: as §1
Klebsiella pneumoniae [16] = experiment: Antibacterial activity against Klebsiella pneumoniae D 11750/08 after 48 hrs by microdilution broth method; assay type: functional; conditions: D 11750/08, 48 h; procedure, shortened: as §1
Aspergillus fumigatus [17] = experiment: Antifungal activity against Aspergillus fumigatus 231 after 24 hrs by microdilution broth method; assay type: functional; conditions: Aspergillus fumigatus, 231, 24 h; procedure, shortened: as §2
Nakaseomyces glabratus [18] = experiment: Antifungal activity against Candida glabrata 20/I after 24 hrs by microdilution broth method; assay type: functional; procedure, shortened: as §2
Mycobacterium kansasii [19] = experiment: Antimycobacterial activity against Mycobacterium kansasii 235/80 after 14 days; assay type: functional; conditions: 235/80, 336 h; procedure, shortened: as §3
Candida albicans [20] = experiment: Antifungal activity against Candida albicans ATCC 44859 after 48 hrs by microdilution broth method; assay type: functional; conditions: ATCC 44859, 48 h; procedure, shortened: as §2
Mycobacterium kansasii [21] = experiment: Antimycobacterial activity against Mycobacterium kansasii 6509/96 after 14 days; assay type: functional; conditions: 6509/96, 336 h; procedure, shortened: as §3
Klebsiella pneumoniae [22] = experiment: Antibacterial activity against Klebsiella pneumoniae D 11750/08 after 24 hrs by microdilution broth method; assay type: functional; conditions: D 11750/08, 24 h; procedure, shortened: as §1
Trichosporon asahii [23] = experiment: Antifungal activity against Trichosporon asahii 1188 after 48 hrs by microdilution broth method; assay type: functional; conditions: Trichosporon asahii, 1188, 48 h; procedure, shortened: as §2
Klebsiella pneumoniae [24] = experiment: Antibacterial activity against ESBL-positive Klebsiella pneumoniae J 14368/08 after 24 hrs by microdilution broth method; assay type: functional; conditions: J 14368/08, 24 h; procedure, shortened: as §1
Staphylococcus aureus [25] = experiment: Antibacterial activity against Staphylococcus aureus CCM 4516/08 after 24 hrs by microdilution broth method; assay type: functional; conditions: CCM 4516/08, 24 h
Lichtheimia corymbifera [26] = experiment: Antifungal activity against Absidia corymbifera 272 after 48 hrs by microdilution broth method; assay type: functional; conditions: Lichtheimia corymbifera, 272, 48 h; procedure, shortened: as §2
Mycobacterium kansasii [27] = experiment: Antimycobacterial activity against Mycobacterium kansasii 235/80 after 21 days; assay type: functional; conditions: 235/80, 504 h; procedure, shortened: as §3
Pichia kudriavzevii [28] = experiment: Antifungal activity against Candida krusei E28 after 24 hrs by microdilution broth method; assay type: functional; conditions: E28, 24 h; procedure, shortened: as §2
Trichosporon asahii [29] = experiment: Antifungal activity against Trichosporon asahii 1188 after 24 hrs by microdilution broth method; assay type: functional; conditions: Trichosporon asahii, 1188, 24 h; procedure, shortened: as §2
Klebsiella pneumoniae [30] = experiment: Antibacterial activity against ESBL-positive Klebsiella pneumoniae J 14368/08 after 48 hrs by microdilution broth method; assay type: functional; conditions: J 14368/08, 48 h; procedure, shortened: as §1
Pichia kudriavzevii [31] = experiment: Antifungal activity against Candida krusei E28 after 48 hrs by microdilution broth method; assay type: functional; conditions: E28, 48 h; procedure, shortened: as §2
Staphylococcus aureus [32] = experiment: Antibacterial activity against methicillin-resistant Staphylococcus aureus H 5996/08 after 48 hrs by microdilution broth method; assay type: functional; conditions: H 5996/08, 48 h
HepG2 = experiment: Cytotoxicity against human HepG2 cells after 24 hrs […]; assay type: cell-based; conditions: HepG2, 24 h
Candida tropicalis [33] = experiment: Antifungal activity against Candida tropicalis 156 after 24 hrs by microdilution broth method; assay type: functional; conditions: Candida tropicalis, 156, 24 h; procedure, shortened: as §2
Aspergillus fumigatus [34] = experiment: Antifungal activity against Aspergillus fumigatus 231 after 48 hrs by microdilution broth method; assay type: functional; conditions: Aspergillus fumigatus, 231, 48 h; procedure, shortened: as §2
Nakaseomyces glabratus [35] = experiment: Antifungal activity against Candida glabrata 20/I after 48 hrs by microdilution broth method; assay type: functional; procedure, shortened: as §2
Staphylococcus aureus [36] = experiment: Antibacterial activity against methicillin-resistant Staphylococcus aureus H 5996/08 after 24 hrs by microdilution broth method; assay type: functional; conditions: H 5996/08, 24 h
Mycobacterium avium [37] = experiment: Antimycobacterial activity against Mycobacterium avium 330/80 after 14 days; assay type: functional; conditions: 330/80, 336 h
Pseudomonas aeruginosa [38] = experiment: Antibacterial activity against Pseudomonas aeruginosa CCM 1961 after 24 hrs by microdilution broth method; assay type: functional; conditions: CCM 1961, 24 h; procedure, shortened: as §1
[39] = system: Mycobacterium tuberculosis; experiment: Antimycobacterial activity against Mycobacterium tuberculosis H37Rv 331/88 after 14 days; assay type: functional; conditions: H37Rv 331/88, 336 h
[40] = system: Staphylococcus epidermidis; experiment: Antibacterial activity against Staphylococcus epidermidis H 6966/08 after 24 hrs by microdilution broth method; assay type: functional; conditions: H 6966/08, 24 h; procedure, shortened: as §1
Mycobacterium avium [41] = experiment: Antimycobacterial activity against Mycobacterium avium 330/80 after 21 days; assay type: functional; conditions: 330/80, 504 h
Lichtheimia corymbifera [42] = experiment: Antifungal activity against Absidia corymbifera 272 after 24 hrs by microdilution broth method; assay type: functional; conditions: Lichtheimia corymbifera, 272, 24 h; procedure, shortened: as §2
Mycobacterium kansasii [43] = experiment: Antimycobacterial activity against Mycobacterium kansasii 6509/96 after 7 days; assay type: functional; conditions: 6509/96, 168 h; procedure, shortened: as §3

O=C(Nc1ccc(Cl)c(Cl)c1)c1ccc([N+](=O)[O-])cc1O
> 250 µM: MIC (Candida tropicalis [9])
7.81 µM: MIC (Pichia kudriavzevii [28]) | MIC (Trichosporon asahii [29])
500 µM: MIC (Enterococcus sp. [15])
31.2 µM: MIC (Aspergillus fumigatus [17]) | MIC (Nakaseomyces glabratus [18]) | MIC (Lichtheimia corymbifera [26]) | MIC (Aspergillus fumigatus [34]) | MIC (Lichtheimia corymbifera [42])
4 µM: MIC (Mycobacterium kansasii [14]) | MIC [39]
8 µM: MIC [11] | MIC (Mycobacterium kansasii [19]) | MIC (Mycobacterium kansasii [27]) | MIC (Mycobacterium kansasii [43])
> 500 µM: MIC (Pseudomonas aeruginosa [6]) | MIC (Escherichia coli [8]) | MIC (Escherichia coli [13]) | MIC (Klebsiella pneumoniae [16]) | MIC (Klebsiella pneumoniae [22]) | MIC (Klebsiella pneumoniae [24]) | MIC (Klebsiella pneumoniae [30]) | MIC (Pseudomonas aeruginosa [38])
1.95 µM: MIC [2] | MIC (Staphylococcus aureus [32]) | MIC (Staphylococcus aureus [36]) | MIC [40]
16 µM: MIC (Mycobacterium kansasii [7]) | MIC (Mycobacterium kansasii [21])
32 µM: MIC (Mycobacterium avium [37])
0.175: Selectivity Index [5]
1.4 µM: IC50 (HepG2)
125 µM: MIC [1] | MIC [3] | MIC (Enterococcus sp. [12]) | MIC (Candida tropicalis [33])
62.5 µM: MIC (Candida albicans [4]) | MIC (Candida albicans [20]) | MIC (Nakaseomyces glabratus [35]) | MIC (Mycobacterium avium [41])
3.9 µM: MIC (Staphylococcus aureus [10]) | MIC (Staphylococcus aureus [25])
15.6 µM: MIC (Trichosporon asahii [23]) | MIC (Pichia kudriavzevii [31])

O=C(Nc1cccc(C(F)(F)F)c1)c1cc([N+](=O)[O-])ccc1O
32 µM: MIC (Mycobacterium kansasii [19]) | MIC (Mycobacterium kansasii [43])
125 µM: MIC (Mycobacterium avium [37]) | MIC (Mycobacterium avium [41])
8 µM: MIC [39]
> 500 µM: MIC (Candida albicans [4]) | MIC (Pseudomonas aeruginosa [6]) | MIC (Escherichia coli [8]) | MIC (Candida tropicalis [9]) | MIC (Enterococcus sp. [12]) | MIC (Escherichia coli [13]) | MIC (Enterococcus sp. [15]) | MIC (Klebsiella pneumoniae [16]) | MIC (Nakaseomyces glabratus [18]) | MIC (Candida albicans [20]) | MIC (Klebsiella pneumoniae [22]) | MIC (Klebsiella pneumoniae [24]) | MIC (Pichia kudriavzevii [28]) | MIC (Klebsiella pneumoniae [30]) | MIC (Pichia kudriavzevii [31]) | MIC (Candida tropicalis [33]) | MIC (Nakaseomyces glabratus [35]) | MIC (Pseudomonas aeruginosa [38])
62.5 µM: MIC (Mycobacterium kansasii [7]) | MIC (Mycobacterium kansasii [21]) | MIC (Mycobacterium kansasii [27])
16 µM: MIC [11] | MIC (Mycobacterium kansasii [14])
31.2 µM: MIC [2] | MIC (Staphylococcus aureus [10]) | MIC (Staphylococcus aureus [25]) | MIC (Staphylococcus aureus [32]) | MIC (Staphylococcus aureus [36]) | MIC [40]
0.463: Selectivity Index [5]
500 µM: MIC [1] | MIC [3] | MIC (Aspergillus fumigatus [17]) | MIC (Trichosporon asahii [23]) | MIC (Lichtheimia corymbifera [26]) | MIC (Trichosporon asahii [29]) | MIC (Aspergillus fumigatus [34]) | MIC (Lichtheimia corymbifera [42])
7.4 µM: IC50 (HepG2)
